{"data": "Experimental data from different studies", "target": "Protein kinase C iota type (PRKCI, Homo sapiens, UniProt P41743)", "Residues used in one study (P41743 1-596)": "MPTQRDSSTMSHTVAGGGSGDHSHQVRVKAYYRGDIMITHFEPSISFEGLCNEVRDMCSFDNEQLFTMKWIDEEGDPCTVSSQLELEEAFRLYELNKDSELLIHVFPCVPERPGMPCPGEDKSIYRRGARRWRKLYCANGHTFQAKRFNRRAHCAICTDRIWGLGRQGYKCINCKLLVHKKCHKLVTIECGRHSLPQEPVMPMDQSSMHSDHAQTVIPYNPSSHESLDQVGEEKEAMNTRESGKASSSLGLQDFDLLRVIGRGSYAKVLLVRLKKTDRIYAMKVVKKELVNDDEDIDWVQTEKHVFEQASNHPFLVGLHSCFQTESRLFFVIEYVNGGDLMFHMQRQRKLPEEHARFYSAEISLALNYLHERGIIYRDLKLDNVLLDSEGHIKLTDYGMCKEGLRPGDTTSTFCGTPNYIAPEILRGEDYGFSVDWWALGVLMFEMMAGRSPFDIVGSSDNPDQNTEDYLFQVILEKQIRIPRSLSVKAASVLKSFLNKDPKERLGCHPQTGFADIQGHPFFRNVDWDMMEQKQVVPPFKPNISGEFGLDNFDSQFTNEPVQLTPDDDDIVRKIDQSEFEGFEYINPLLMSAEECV", "note": "Compare with care: the assays were run in different laboratories."}
{"SMILES": "Cc1cnc(Nc2ccc(C(=O)N3CCC(N4CCCC4)CC3)cc2)nc1-c1cc2ccccc2s1", "test": "binding, competition with immobilised ligand", "conditions": "1 µM", "remaining binding": "83%"}
{"SMILES": "N[C@H]1CCN(c2nccc(-c3cnn4ncccc34)n2)C1", "test": "binding", "conditions": "1 µM", "remaining binding": "37%"}
{"SMILES": "O=C(NCCCN1CCOCC1)c1ccc(Nc2nccc(-c3cc4ccccc4s3)n2)cc1", "test": "binding, competition with immobilised ligand", "conditions": "1 µM", "remaining binding": "87%"}
{"SMILES": "O=C(O)[C@H]1[C@H](Cn2nnc3ccccc3c2=O)CC[C@@H]1C(=O)c1ccc(OCCC2CCOCC2)cc1", "test": "cell-free assay, competition with immobilised ligand", "conditions": "1 µM", "remaining binding": "66%"}
{"SMILES": "C[C@H]1CCN(c2nccc(-c3cnn4ncccc34)n2)C1", "test": "binding", "conditions": "1 µM", "remaining binding": "59%"}
{"SMILES": "CCN1CCN(Cc2ccc(C(=O)Nc3ccc(C)c(Oc4ccc5c(c4)CC(=O)N5)c3)cc2C(F)(F)F)CC1", "test": "binding, competition with immobilised ligand", "conditions": "1 µM", "remaining binding": "100%"}
{"SMILES": "O=C1NC(c2ccccn2)Sc2ccccc21 (centres unmarked)", "test": "cell-free assay, competition with immobilised ligand", "conditions": "1 µM", "remaining binding": "72%"}
{"SMILES": "C=CC(=O)N1CCC(C(=O)NCC(=O)N2CCN(c3nc(-c4cnc(N)nc4C(F)F)nc(N4CCOCC4)n3)CC2)CC1", "test": "binding, competition with immobilised ligand", "conditions": "1 µM", "remaining binding": "95%"}
{"SMILES": "O=C(NCC1CCOCC1)c1n[nH]cc1NC(=O)c1c(F)cccc1F", "test": "binding, competition with immobilised ligand", "conditions": "1 µM", "remaining binding": "73%"}
{"SMILES": "COc1cnc(Nc2cccc(S(N)(=O)=O)c2)nc1N1CCN(c2ccccc2)CC1", "test": "binding, competition with immobilised ligand", "conditions": "1 µM", "remaining binding": "95%"}
{"SMILES": "CN([C@@H]1CCc2c(CC(=O)O)c3cc(S(C)(=O)=O)ccc3n2C1)S(=O)(=O)c1ccc(F)cc1", "test": "cell-free assay, competition with immobilised ligand", "conditions": "1 µM", "remaining binding": "100%"}
{"SMILES": "CN(C)c1ncc(F)c(-c2cnn3ncccc23)n1", "test": "binding", "conditions": "1 µM", "remaining binding": "100%"}
{"SMILES": "CC(=O)N1CCC(c2ccc(C(=O)NC(=N)N)cc2C(F)(F)F)CC1", "test": "cell-free assay, competition with immobilised ligand", "conditions": "1 µM", "remaining binding": "100%"}
{"SMILES": "CNC(=O)[C@@H]1CC[C@@H](n2c(-c3ccc4cnccc4c3)nc3ccc(C(=O)NCc4cccc(C(N)=O)c4)cc32)C1", "test": "binding, competition with immobilised ligand", "conditions": "1 µM", "remaining binding": "97%"}
{"SMILES": "F[C@@H]1CCN(c2nccc(-c3cnn4ncccc34)n2)C1", "test": "binding", "conditions": "1 µM", "remaining binding": "100%"}
{"SMILES": "C[C@@H]1CN(c2cc(-c3n[nH]c4ccc(OC5(C)CC5)cc34)ncn2)C[C@H](C)O1", "test": "cell-free assay, competition with immobilised ligand", "conditions": "0.1 µM", "remaining binding": "80%"}
{"SMILES": "CN(C)c1nccc(-c2cnc3ncccn23)n1", "test": "binding", "conditions": "1 µM", "remaining binding": "72%"}
{"SMILES": "CN([C@@H]1CCc2c(CC(=O)O)c3ccccc3n2C1)S(=O)(=O)c1ccc(F)cc1", "test": "cell-free assay, competition with immobilised ligand", "conditions": "1 µM", "remaining binding": "100%"}
{"SMILES": "Cc1cnn2ncc(-c3ccnc(N(C)C)n3)c2c1", "test": "binding", "conditions": "1 µM", "remaining binding": "81%"}
{"SMILES": "O=C(NCCCN1CCOCC1)c1ccc(Nc2ncc(Cl)c(-c3ccc(Cl)s3)n2)cc1", "test": "binding, competition with immobilised ligand", "conditions": "1 µM", "remaining binding": "98%"}
